Source: ChEMBL document CHEMBL1142682, “Design, synthesis, and biological evaluation of novel potent and selective alphavbeta3/alphavbeta5 integrin dual inhibitors with improved bioavailability. Selection of the molecular core” (J Med Chem, 2005)

Legend:
[1] = Mean residence time for the compound was determined in mouse upon 5 mpk intravenous administration; format: ADME, organism-based; conditions: in vivo, 5 mg/kg
[2] = Extension in area under curve for the compound was determined in mouse upon 5 mpk intravenous administration; format: ADME; conditions: in vivo, 5 mg/kg
[3] = biological target: Integrin alpha-IIb/beta-3 (Homo sapiens, UniProt P05106+P08514); assay: In vitro inhibition of human alphaIIb betaIIIa integrin binding in ELISA; format: protein-complex assay
Method in brief: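 Immobilized human fibrinogen (10 µg/mL coat, overnight 4 °C, Tris/Ca buffer pH 7.5) bound by human GPIIbIIIa (40 µg/mL) with compounds 0.027-20.0 µM, 1 h 37 °C; bound receptor detected with anti-GPIIbIIIa mAb then HRP anti-mouse IgG, OPD development, A492. % inhibition vs buffer controls, mean of three determinations; IC50 by four-parameter fit.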

Integrin alpha-V/beta-5 = Integrin alpha-V/beta-5 (Homo sapiens, UniProt P06756+P18084); assay: In vitro inhibition of human alphaV-beta5 integrin binding in ELISA; format: protein-complex assay
Chain of Integrin alpha-V/beta-5 (P06756 31-889 limits assumed): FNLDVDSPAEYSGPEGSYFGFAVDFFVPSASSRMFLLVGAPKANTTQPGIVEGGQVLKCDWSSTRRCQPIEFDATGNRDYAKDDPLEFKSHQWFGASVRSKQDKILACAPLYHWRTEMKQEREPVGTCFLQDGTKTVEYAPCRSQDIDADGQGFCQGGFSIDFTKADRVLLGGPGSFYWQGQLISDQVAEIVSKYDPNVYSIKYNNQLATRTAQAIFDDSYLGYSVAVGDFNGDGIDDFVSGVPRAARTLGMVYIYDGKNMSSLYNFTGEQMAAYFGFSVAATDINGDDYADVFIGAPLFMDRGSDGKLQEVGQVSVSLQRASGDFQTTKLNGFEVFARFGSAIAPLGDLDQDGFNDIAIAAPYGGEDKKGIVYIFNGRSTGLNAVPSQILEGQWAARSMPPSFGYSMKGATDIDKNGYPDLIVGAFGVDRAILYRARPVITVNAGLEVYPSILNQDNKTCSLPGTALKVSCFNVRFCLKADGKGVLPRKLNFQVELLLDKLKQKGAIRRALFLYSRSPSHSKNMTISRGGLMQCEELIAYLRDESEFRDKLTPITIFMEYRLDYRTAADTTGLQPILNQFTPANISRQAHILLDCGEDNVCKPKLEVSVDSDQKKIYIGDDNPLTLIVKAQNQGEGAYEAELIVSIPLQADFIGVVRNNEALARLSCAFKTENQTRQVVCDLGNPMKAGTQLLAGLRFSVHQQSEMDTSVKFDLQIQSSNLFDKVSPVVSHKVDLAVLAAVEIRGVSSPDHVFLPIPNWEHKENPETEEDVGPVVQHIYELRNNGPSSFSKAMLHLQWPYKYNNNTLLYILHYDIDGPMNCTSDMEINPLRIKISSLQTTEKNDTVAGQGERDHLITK
Chain of Integrin alpha-V/beta-5 (P06756 891-1048 limits assumed): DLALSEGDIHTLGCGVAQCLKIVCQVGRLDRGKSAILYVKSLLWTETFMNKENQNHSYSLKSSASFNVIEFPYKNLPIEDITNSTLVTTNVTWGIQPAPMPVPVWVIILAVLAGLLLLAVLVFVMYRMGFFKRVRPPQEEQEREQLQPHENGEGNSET
Chain of Integrin alpha-V/beta-5 (P18084 24-799 limits assumed): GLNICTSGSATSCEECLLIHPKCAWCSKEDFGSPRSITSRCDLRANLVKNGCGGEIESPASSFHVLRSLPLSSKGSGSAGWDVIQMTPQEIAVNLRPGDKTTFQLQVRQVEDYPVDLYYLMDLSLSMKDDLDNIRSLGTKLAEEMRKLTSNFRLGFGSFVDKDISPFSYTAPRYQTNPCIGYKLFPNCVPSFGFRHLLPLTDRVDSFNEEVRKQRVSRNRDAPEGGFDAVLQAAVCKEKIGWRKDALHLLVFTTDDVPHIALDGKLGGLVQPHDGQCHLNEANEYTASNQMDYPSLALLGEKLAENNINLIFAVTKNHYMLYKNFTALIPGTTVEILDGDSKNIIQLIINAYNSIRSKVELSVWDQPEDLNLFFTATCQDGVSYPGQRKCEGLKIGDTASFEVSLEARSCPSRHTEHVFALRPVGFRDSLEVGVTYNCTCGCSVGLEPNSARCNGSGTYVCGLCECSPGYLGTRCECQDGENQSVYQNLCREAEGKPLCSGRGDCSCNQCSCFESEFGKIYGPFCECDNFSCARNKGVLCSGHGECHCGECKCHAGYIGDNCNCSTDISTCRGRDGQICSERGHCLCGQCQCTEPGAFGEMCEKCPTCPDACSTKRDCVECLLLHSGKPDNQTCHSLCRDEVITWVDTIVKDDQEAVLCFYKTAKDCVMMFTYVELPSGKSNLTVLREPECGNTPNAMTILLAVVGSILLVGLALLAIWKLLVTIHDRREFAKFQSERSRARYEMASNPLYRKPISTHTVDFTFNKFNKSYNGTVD
Method in brief: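 Human αvβ5 coated at 1 µg/mL in Tris buffer with Ca, Mg, Mn; biotinylated human vitronectin (1 µg/mL) plus compounds (0.0001-20 µM) incubated 2 h, all at room temperature. NeutrAvidin-HRP, OPD development, absorbance 492 nm; IC50 from four-parameter fit of triplicate % inhibition relative to buffer controls.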

[4] = Half life in mouse upon 5 mpk intravenous administration; format: ADME, organism-based; conditions: in vivo, 5 mg/kg
[5] = Maximum concentration in mouse plasma upon 50 mpk peroral administration (n=3); format: ADME, organism-based; design: dose 50 mpk, route oral; conditions: po, 50 mg/kg
[6] = Area under curve for the compound was determined at infinity in mouse upon 5 mpk intravenous administration; format: ADME; conditions: in vivo, 5 mg/kg
[7] = Half life in mouse upon 50 mpk peroral administration; format: ADME, organism-based; conditions: in vivo, po, 50 mg/kg
[8] = Extension in area under curve for the compound was determined in mouse upon 50 mpk peroral administration; format: ADME; conditions: in vivo, po, 50 mg/kg
[9] = Apparent volume of distribution during the terminal phase was determined in mouse upon 5 mpk intravenous administration; format: ADME, organism-based; conditions: in vivo, 5 mg/kg, read-out: Vz
Integrin alpha-5/beta-1 = Integrin alpha-5/beta-1 (Homo sapiens, UniProt P05556+P08648); assay: In vitro inhibition of human alpha5-beta1 integrin binding in ELISA; format: protein-complex assay
Chain of Integrin alpha-5/beta-1 (P05556 21-798 limits assumed): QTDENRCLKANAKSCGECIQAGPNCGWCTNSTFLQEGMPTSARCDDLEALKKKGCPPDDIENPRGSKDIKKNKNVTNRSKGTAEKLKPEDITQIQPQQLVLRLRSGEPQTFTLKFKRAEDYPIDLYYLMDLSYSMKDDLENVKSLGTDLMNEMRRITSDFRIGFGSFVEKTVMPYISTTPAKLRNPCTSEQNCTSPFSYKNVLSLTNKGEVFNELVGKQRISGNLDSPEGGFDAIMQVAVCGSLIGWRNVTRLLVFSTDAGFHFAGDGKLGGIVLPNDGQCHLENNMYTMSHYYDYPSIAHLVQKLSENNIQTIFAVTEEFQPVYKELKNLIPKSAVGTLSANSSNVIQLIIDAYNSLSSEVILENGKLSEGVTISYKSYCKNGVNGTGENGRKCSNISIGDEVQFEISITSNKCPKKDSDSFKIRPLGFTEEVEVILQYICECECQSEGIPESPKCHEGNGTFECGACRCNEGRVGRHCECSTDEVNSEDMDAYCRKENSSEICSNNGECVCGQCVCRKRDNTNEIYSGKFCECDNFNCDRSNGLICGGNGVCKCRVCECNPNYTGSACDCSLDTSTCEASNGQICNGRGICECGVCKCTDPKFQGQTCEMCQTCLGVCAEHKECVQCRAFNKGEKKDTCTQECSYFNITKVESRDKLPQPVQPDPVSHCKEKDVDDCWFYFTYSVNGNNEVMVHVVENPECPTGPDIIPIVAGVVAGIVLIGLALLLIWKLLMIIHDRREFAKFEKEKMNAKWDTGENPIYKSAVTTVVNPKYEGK
Chain of Integrin alpha-5/beta-1 (P08648 42-894 limits assumed): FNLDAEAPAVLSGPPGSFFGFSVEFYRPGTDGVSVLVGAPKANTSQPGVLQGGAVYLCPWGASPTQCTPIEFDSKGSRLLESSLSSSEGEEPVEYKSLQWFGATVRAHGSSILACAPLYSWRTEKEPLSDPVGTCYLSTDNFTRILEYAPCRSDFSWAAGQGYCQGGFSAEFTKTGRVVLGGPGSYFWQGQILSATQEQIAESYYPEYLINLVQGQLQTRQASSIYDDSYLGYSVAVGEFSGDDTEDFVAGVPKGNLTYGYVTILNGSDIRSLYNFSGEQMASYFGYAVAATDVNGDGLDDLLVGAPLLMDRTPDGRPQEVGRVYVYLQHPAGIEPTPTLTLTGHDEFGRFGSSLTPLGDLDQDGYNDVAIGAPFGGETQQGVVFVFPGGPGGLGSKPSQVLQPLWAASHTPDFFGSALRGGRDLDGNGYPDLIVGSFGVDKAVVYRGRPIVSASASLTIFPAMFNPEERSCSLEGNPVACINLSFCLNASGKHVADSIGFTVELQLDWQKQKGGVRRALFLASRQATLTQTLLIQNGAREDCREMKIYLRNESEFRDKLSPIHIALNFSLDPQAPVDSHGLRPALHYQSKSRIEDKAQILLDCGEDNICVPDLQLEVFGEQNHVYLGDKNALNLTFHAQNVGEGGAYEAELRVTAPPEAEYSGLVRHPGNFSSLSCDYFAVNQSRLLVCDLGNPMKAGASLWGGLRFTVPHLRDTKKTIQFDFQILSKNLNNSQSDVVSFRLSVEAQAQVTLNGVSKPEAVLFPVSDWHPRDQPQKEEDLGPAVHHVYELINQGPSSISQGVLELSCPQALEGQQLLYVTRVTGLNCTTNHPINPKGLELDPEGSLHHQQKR
Chain of Integrin alpha-5/beta-1 (P08648 895-1049 limits assumed): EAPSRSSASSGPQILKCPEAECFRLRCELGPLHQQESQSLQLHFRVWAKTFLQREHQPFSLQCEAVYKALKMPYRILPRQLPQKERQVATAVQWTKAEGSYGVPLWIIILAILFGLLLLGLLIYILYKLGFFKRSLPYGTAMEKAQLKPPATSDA
Method in brief: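 Human α5β1 coated at 3 µg/mL; blocking and binding at 30 °C. Biotinylated human fibronectin (1 µg/mL) with compounds 0.0001-20 µM, 2 h; NeutrAvidin-HRP 1 h 30 °C, OPD read at 492 nm. % inhibition vs buffer controls averaged over three determinations; IC50 by four-parameter fit.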

[10] = Oral bioavailability in mouse (dose 50 mg/kg); format: ADME, organism-based; conditions: in vivo
[11] = Maximum clearance in mouse upon 5 mpk intravenous administration; format: ADME, organism-based; conditions: in vivo, 5 mg/kg
Caco-2 = assay: In vitro CACO-2 cell permeability potency was determined; format: functional, cell-based; conditions: Homo sapiens
[12] = Maximum time required to reach maximum plasma concentration in mouse upon 50 mpk peroral administration (n=3); Range = 0.25-0.50 hr; format: ADME, organism-based; conditions: po, 50 mg/kg
Integrin alpha-V/beta-3 = Integrin alpha-V/beta-3 (Homo sapiens, UniProt P05106+P06756); assay: In vitro inhibition of human alphaV-beta3 integrin binding in ELISA; format: protein-complex assay
Chain of Integrin alpha-V/beta-3 (P05106 27-788 limits assumed): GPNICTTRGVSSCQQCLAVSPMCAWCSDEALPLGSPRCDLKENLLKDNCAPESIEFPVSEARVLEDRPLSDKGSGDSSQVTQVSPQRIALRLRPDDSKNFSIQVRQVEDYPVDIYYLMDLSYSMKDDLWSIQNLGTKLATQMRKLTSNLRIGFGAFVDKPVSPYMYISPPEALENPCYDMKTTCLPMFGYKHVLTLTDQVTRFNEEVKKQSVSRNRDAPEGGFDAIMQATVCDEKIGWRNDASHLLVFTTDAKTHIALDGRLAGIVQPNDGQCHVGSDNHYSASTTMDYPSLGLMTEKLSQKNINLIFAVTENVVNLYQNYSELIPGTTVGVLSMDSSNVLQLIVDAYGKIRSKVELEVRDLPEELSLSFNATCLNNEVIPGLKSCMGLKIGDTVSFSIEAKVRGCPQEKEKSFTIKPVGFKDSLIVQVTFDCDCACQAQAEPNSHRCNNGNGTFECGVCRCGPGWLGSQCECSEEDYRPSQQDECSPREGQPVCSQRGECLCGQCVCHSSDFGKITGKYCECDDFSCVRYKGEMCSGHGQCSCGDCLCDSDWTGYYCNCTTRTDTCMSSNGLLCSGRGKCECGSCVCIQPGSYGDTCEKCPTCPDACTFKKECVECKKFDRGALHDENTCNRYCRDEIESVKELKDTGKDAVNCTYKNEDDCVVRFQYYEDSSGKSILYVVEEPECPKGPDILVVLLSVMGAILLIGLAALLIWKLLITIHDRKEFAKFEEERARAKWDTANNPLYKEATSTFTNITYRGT
Chain of Integrin alpha-V/beta-3 (P06756 31-889 limits assumed): as the sequence (P06756 31-889 limits assumed) above
Chain of Integrin alpha-V/beta-3 (P06756 891-1048 limits assumed): as the sequence (P06756 891-1048 limits assumed) above
Method in brief: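 Plate-coated human αvβ3 (0.4 µg/mL) in Tris buffer with Ca, Mg, Mn; compounds 0.0001-20.0 µM with biotinylated human vitronectin (1 µg/mL), 2 h, room temperature throughout. NeutrAvidin-HRP detection, OPD read at 492 nm; % inhibition vs buffer controls from triplicate determinations, IC50 by four-parameter fit.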

[13] = Area under curve for the compound was determined at infinity in mouse upon 50 mpk peroral administration; format: ADME; conditions: in vivo, po, 50 mg/kg

MRT [1] [min] | Ext AUC [2] [%] | IC50 [3] [nM] | IC50 (Integrin alpha-V/beta-5) [nM] | half-life [4] [min] | Cmax [5] [ng/mL] | AUC inf [6] [ng·h/mL] | half-life [7] [min] | Ext AUC [8] [%] | Vd [9] [L/kg] | IC50 (Integrin alpha-5/beta-1) [nM] | bioavailability [10] [%] | clearance [11] [mL/min/kg] | Tmax [12] [min] | IC50 (Integrin alpha-V/beta-3) [nM] | AUC inf [13] [ng·h/mL] | SMILES | Permeability (Caco-2) [AB cm/s]
33.6 | 1 | > 20000 | 140 | 44.4 | 27500 | 5040 | 140 | 5 | 1.05 | 7800 | 73 | 16.5 | 30 | 30 | 36700 | CNc1cccc(CCOc2ccc3c(CCC(=O)O)csc3c2)n1 | 1.6e-05
103 | 3 | > 20000 | 210 | 93.6 | 38300 | 7100 | 143 | 7 | 1.58 | 15000 | 90 | 11.7 | 30 | 49 | 64000 | CNc1cccc(CCOc2ccc3c(ccn3CCC(=O)O)c2)n1 | 6e-06
6.6 | 2 | > 20000 | 420 | 5.4 | 16200 | 1280 | 115 | 1 | 0.5 | > 20000 | 114 | 65.1 | 30 | 33 | 14600 | CNc1cccc(CCOc2ccc3c(CCC(=O)O)coc3c2)n1 | 1.7e-05
– | – | > 20000 | 2.5 | – | – | – | – | – | – | > 20000 | – | – | – | 470 | – | O=C(O)CCn1ccc2cc(OCCCNc3ccccn3)ccc21 | 6e-06
